Rows were chosen to be rich in hits. Some 2.9% of all compounds tested hit in one or more screens of this group.
SENP8 block-1 – blocks human SENP8 cleavage of Nedd8 substrate; 360,000 compounds, 0.64% hits; inhibition, % at 20 µM; Q96LD8; recombinant SENP8, Nedd8 substrate fluorescence; in the data active means inhibition mostly above about 40%, no sharp cut-off; inactive means mostly below about 27%
HSP90 refold inh – blocks HSP90-mediated luciferase refolding in reticulocyte lysate | AID 1789 | 290,000 compounds, 0.91% hits | Rabbit reticulocyte lysate, luciferase refolding luminescence, 3 h | inhibition, % at 5.6 µM;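 active means inhibition above the screen-wide mean plus 3 SD, computed separately per campaign, cut at about 16% in these data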;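 further: 0% = DMSO wells and 100% = 60 µM geldanamycin wells; inhibitors lower the luminescence because luciferase stays unfolded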
SENP1 FRET inh – blocks the human SENP1 SUMO protease catalytic domain. Q9P0U3. recombinant SENP1 catalytic domain, CyPet-SUMO1-YPet FRET cleavage. inhibition, % at 10 µM. 360,000 compounds, 0.21% hits;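 active means inhibition at least 30% at 10 µM, raw YFP signal under a set limit, fluorescence ratio 0.5 to 1.5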;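 further: 0% = enzyme with DMSO and 100% = no enzyme wells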
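Assay system: hSENP1 catalytic domain, recombinant. Amount: SENP1 enzyme, 20 pM final. Schedule: 50 min reaction, RT, dark. Technique: FRET, CFP and YFP emission. Control set: no-enzyme wells low, DMSO-plus-enzyme wells high control.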
SENP7 inh – blocks the human protease SENP7. Q9BQF6. recombinant SENP7, Z-RLRGG-aminoluciferin luminescence, 40 min. 330,000 compounds, 1.5% hits. AID 434973. inhibition, % at 5 µM;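 active means inhibition above about 50% at the single test dose, limit read from the data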;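 further: plate controls were DMSO with enzyme for no effect and no enzyme buffer wells for full effect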
SENP8 block-2 – SENP8 protease inhibition; Q96LD8; purified SENP8, Z-RLRGG-aminoluciferin cleavage, luminescence; inhibition, % at 10 µM; 330,000 compounds, 1.2% hits; AID 2540; in the data active means inhibition above about 50%
SENP6 inh – blocks the human protease SENP6 | Q9GZR1 | AID 2599 | 330,000 compounds, 1.8% hits | Recombinant SENP6 catalytic domain, aminoluciferin luminescence | inhibition, % at 10 µM;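 active means inhibition above about 50% at the single tested dose, limit read from the data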;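 further: plate controls were DMSO wells with enzyme for no effect and DMSO wells lacking enzyme for full effect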
Target sequence (Q9GZR1 628-1112 limits assumed): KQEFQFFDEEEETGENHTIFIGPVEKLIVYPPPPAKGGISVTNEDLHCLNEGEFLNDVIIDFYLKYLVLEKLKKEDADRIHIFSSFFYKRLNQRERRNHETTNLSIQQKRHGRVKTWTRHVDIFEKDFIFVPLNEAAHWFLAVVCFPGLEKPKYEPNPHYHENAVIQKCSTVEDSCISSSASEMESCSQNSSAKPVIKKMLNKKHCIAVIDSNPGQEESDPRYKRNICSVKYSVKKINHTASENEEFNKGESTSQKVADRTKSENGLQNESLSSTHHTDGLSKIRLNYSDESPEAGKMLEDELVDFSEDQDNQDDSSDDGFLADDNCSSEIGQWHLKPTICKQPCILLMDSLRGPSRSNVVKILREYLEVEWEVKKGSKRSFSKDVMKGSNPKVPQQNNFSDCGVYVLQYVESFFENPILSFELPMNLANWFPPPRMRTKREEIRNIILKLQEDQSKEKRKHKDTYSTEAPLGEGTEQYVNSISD
The depositor's hits bear a star; i = inactive; x = no result shown.

SMILES	SENP8 block-1	HSP90 refold inh	SENP1 FRET inh	SENP7 inh	SENP8 block-2	SENP6 inh
Cc1ccc(Nc2nnc(-c3ccncc3)s2)c(Br)c1	7	-3	2	12	4	4
Cc1ccccc1NC1=C(C(=O)c2ccccc2)N(C)S(=O)(=O)c2ccccc21	43*	4	22	5	1	-11
O=C(CSc1nc2[nH]ncc2c(=O)[nH]1)Nc1ccccc1	-1	-2	-1	-7	-5	2
Cc1cccc(COc2ccc(/C=N/NC(=O)c3nnn(-c4nonc4N)c3COc3ccc(F)cc3)cc2)c1	-138	16*	4	-9	-12	-41
Cc1nn(-c2ccccc2)c(Cl)c1/C=C1\SC(=S)N(CCCCCC(=O)O)C1=O	54*	1	0	6	-23	-12
CC(C)C1Nc2ccc(C(=O)NC3CCCCC3)cc2NC1=O (stereo not given)	-39	-8	0	8	-3	-42
CNC(=O)/C(C#N)=c1\s/c(=C/C(=O)OC)c(=O)n1-c1ccccc1	8	0	1	-12	-2	-12
NC(=S)N=Nc1c(O)n(CCCl)c2ccc(Br)cc12	50*	2	4	-4	-5	-26
Nc1n[nH]c(N)c1N=Nc1ccccc1F	34*	-8	1	0	-6	-12
COc1ccc(NC(=O)c2ccc(Cn3cc(Cl)cn3)cc2)cc1	6	-2	0	-2	-4	-8
Nc1nc(SCC(=O)N2CCCC2)[nH]c(=O)c1-c1ccccc1	24	1	0	1	-3	-17
Cc1cc(C)c2nc(NNC(=O)c3cc(=O)c4ccccc4o3)sc2c1	4	15	9	2	63*	79*
CC1=NN(C(C#N)c2ccccc2O)C(C)(C)C1 (stereo not given)	43*	5	1	2	-7	9
O=C(O)c1cc(N/N=C/C=C/c2ccccc2[N+](=O)[O-])ccc1Cl	24	16	6	37	52*	-11
COC(=O)C1=C(C)Nc2[nH]c(=S)[nH]c(=O)c2C1c1ccc(O)cc1 (stereo not given)	10	0	-20	-1	-10	0
CCCOC(=O)c1ccc(-c2ccc(C=O)o2)cc1	-13	36*	-1	-17	-15	-14
Cc1cc2c(cc1C)C(=O)C(Br)=C(N)C2=O	79*	x	5	x	x	x
O=C(Cc1ccc(Br)cc1)Nc1ncc([N+](=O)[O-])s1	18	3	-49	53*	92*	94*
CN1CCN(/N=C/c2ccc(-c3ccc([N+](=O)[O-])cc3Cl)o2)CC1	36	-2	79*	-11	-7	-14
O=C(OCC(=O)N1CCCc2ccccc21)c1cc(Br)ccc1O	-70	x	3	-10	-9	-15
Cc1csc(NC(=O)/C=C/c2ccc3c(c2)OCO3)n1	-64	3	0	61*	38	77*
O=c1cc2c(c(-c3ccccc3)n1Cc1ccccc1)[C@@H](CCO)NC2	-160	x	-9	x	x	x
CN(C)c1ccc(N=Nc2ccccc2C(=O)OCC(=O)NCC2CCCCC2)cc1	50*	6	6	-4	-3	20
CCC(C)c1ccccc1N1CC(C(=O)Nc2cc(S(=O)(=O)N3CCOCC3)ccc2OC)CC1=O (stereo not given)	6	-3	0	-3	3	-4
COc1cc(/C=C/C(=O)O)cc(S(=O)(=O)Nc2ccc3nc(C)sc3c2)c1OC	5	17*	-1	-3	-4	4
SMILES	SENP8 block-1	HSP90 refold inh	SENP1 FRET inh	SENP7 inh	SENP8 block-2	SENP6 inh
COc1cccc(-c2nc(CS(=O)(=O)CC(=O)Nc3c(C)cccc3C)c(C)o2)c1	10	72*	-1	10	1	3
O=C(Nc1ccccc1F)Oc1cccc(OC(=O)Nc2ccccc2F)c1	19	-1	0	73*	64*	69*
CCOc1ccc(C(=O)c2cc3ccc(O)cc3oc2=O)cc1	-340	2	-42	1	-5	-13
Cc1ccc(/C=C2\SC(=S)N(CCC(=O)NNS(=O)(=O)c3ccccc3)C2=O)cc1	59*	2	-3	-3	4	-3
Oc1ccc(/C=N/Nc2cc(N3CCOCC3)nc(N3CCOCC3)n2)cc1O	-98	-5	-7	14	-1	24
CC[C@@]1(c2ccccc2)C(=O)N(C(=O)OC)N1C(=O)OC	20	-5	0	10	-9	-33
CCN(CC)C(=O)NCc1c(C)cc(C)cc1C	12	1	1	-4	0	-5
Cc1cccc(N2CCN(C3=NC(=O)C(Cc4ccccc4)S3)CC2)c1 (stereo not given)	25	-1	2	-7	-8	-20
CC(C)(C)c1ccc(OC(=O)Nc2ccc(O)c(C(=O)O)c2)cc1	-263	12	3	18	72*	83*
O=S(=O)(NCCSc1ccccc1)c1cccs1	18	6	0	3	5	-5
CN(C)c1ccc(/C=N/N=C2/NC(=O)/C(=C/c3ccc([N+](=O)[O-])cc3)S2)cc1	4	15	40	34	36	69*
Oc1ccccc1CNc1ccc2c(c1)OCCO2	11	-1	2	11	4	12
COc1ccc(NC(=S)NNC(=O)c2nnn(-c3ccccc3)c2C)cc1	12	-1	0	6	-5	-13
O=C(/C=C/Nc1cccc(C(F)(F)F)c1)c1ccco1	-364	4	-65	-7	5	26
O=c1c(O)cccc2cc(O)c(O)c(O)c12	60*	-1	4	-3	6	-52
CCSc1nnc(NC(=O)c2ccco2)s1	-19	1	0	0	-7	-8
Oc1ccc2c(c1)OCC1(O)Cc3cc(O)c(O)cc3C21 (stereo not given)	-2	x	31*	x	x	x
O=C(Nc1ccccc1)Nc1ccc(Br)cc1F	11	-2	-1	28	10	13
COc1ccc(OC)c(S(=O)(=O)NC2CC(=O)N(c3cccc(F)c3)C2)c1 (stereo not given)	6	x	1	-4	2	0
O=C(NCCc1ccccc1)c1ccc2c(=O)[nH]c3c(C(=O)NCC4CCCO4)sc(=S)n3c2c1 (stereo not given)	14	-6	54*	7	37	34
CCc1ccccc1NC(=O)Nc1cccn(Cc2ccccc2F)c1=O	-398	5	1	0	-12	-29
CC(=O)OCCn1c(C)[n+](CCOC(C)=O)c2cc(Cl)c(Cl)cc21	10	0	-1	3	12	7
NC(=S)N=Nc1c(O)[nH]c2ccc(F)cc12	34	2	2	-5	-1	-12
N/C(=N\N=C\c1ccc(O)c(O)c1)c1nonc1N	15	3	-11	99*	96*	99*
NC(=S)N=Nc1c(O)cc(O)c2[nH]c(=O)ccc12	75*	x	-5	x	x	x
CC(C)(C)Cc1c(-c2ccccc2)nc2ccc(Cl)cn12	-11	x	-2	x	x	x
CCCCCCCCN1C(=O)[C@H](CC(=O)N2CCN(C(=O)C3CC3)CC2)C[C@@]2(C(=O)OC)CCCCC=C12	5	x	3	x	x	x
